Converted amounts (≈) assume the structure as drawn. Starred links: 1 amine or outer side, 2 acyl side, 3 side chain; linkers in the order of their positions; H or OH if unused. Non-standard residues stand in square brackets, D forms with d. Residues, ends and D or L forms follow the SMILES beside them. Dab(3S-OH) = NC[C@H](O)[C@H](N)C(=O)O; X1 = O=C([C@@H](CCCO)N[*:1])[*:2]; ΔZArg = N=C(N)NCC/C=C(\N)C(=O)O
Experiments:
[1] = target: Bacterial 70S ribosome; experiment: Inhibition of ribosome-mediated translation in Cell-free Escherichia coli protein synthesis system using pCmGFP as plasmid incubated at 30 degreeC measured every 20 mins by invitro coupled transcription-translation system based fluorescence analysis; assay type: subcellular
Summary of the method: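 E. coli cell-free coupled transcription-translation; template was gfp amplified from pCmGFP and cloned into pEXP5-CT, 1 µg plasmid DNA added to start each reaction. Feed buffer added at 30 min. Run at 30 °C, fluorescence (ex 475/em 520 nm) read every 20 min. IC50 taken from the signal 1 h after feed buffer addition.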

[2] = system: Escherichia coli; experiment: Antibacterial activity against wild type Escherichia coli ATCC 25922 by CLSI based broth microdilution method; assay type: functional
Summary of the method: (§1)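 MIC read by CLSI broth microdilution (M07-A10) from direct colony suspension inocula. Reference strains came from ATCC: wild-type E. coli ATCC 25922 and K. pneumoniae ATCC 13883. An efflux-defective ΔtolC E. coli isogenic to ATCC 25922 was also used.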

[3] = system: Escherichia coli; experiment: Antibacterial activity against efflux-defective (deltatolC) Escherichia coli ATCC 25922 by broth microdilution method; assay type: functional; summary of the method: as §1
[4] = system: Klebsiella pneumoniae; experiment: Antibacterial activity against wild type Klebsiella pneumoniae ATCC 13883 by CLSI based broth microdilution method; assay type: functional; summary of the method: as §1
[5] = system: Escherichia coli; experiment: Antibacterial activity against Escherichia coli by CLSI based broth microdilution method; assay type: functional; summary of the method: as §1
[6] = system: Klebsiella pneumoniae; experiment: Antibacterial activity against Klebsiella pneumoniae by CLSI based broth microdilution method; assay type: functional; summary of the method: as §1

| Compound | IC50 [1] | further results |
| --- | --- | --- |
| C[C@H](NC(=O)[C@@H](NC(=O)[C@@H](N)CCCCN)[C@@H](O)CN)C(=O)NCC(=O)N[C@H](CCCN)C(=O)N1CCC[C@H]1C(=O)N[C@@H](Cc1cnc[nH]1)C(=O)N[C@@H](CCCCN)C(=O)N/C(=C\CCNC(=N)N)C(=O)O | 0.5 µM | MIC [2]: 8 µg/mL (≈ 7.83 µM); MIC [3]: 8 µg/mL (≈ 7.83 µM); MIC [4]: 4 µg/mL (≈ 3.92 µM); MIC90 [5]: 32 µg/mL (≈ 31.3 µM); MIC90 [6]: 8 µg/mL (≈ 7.83 µM) |
| C[C@H](NC(=O)[C@@H](NC(=O)[C@@H](N)CCCCN)[C@H](O)CN)C(=O)NCC(=O)N[C@H](CCCN)C(=O)N1CCC[C@H]1C(=O)N[C@@H](Cc1c[nH]cn1)C(=O)N[C@@H](CCCCN)C(=O)N/C(=C\CCNC(=N)N)C(=O)O | > 40 µM |  |
| C[C@H](NC(=O)[C@@H](NC(=O)[C@@H](N)CCCCN)[C@@H](O)C(C)(C)N)C(=O)NCC(=O)N[C@H](CCCN)C(=O)N1CCC[C@H]1C(=O)N[C@@H](Cc1c[nH]cn1)C(=O)N[C@@H](CCCCN)C(=O)N/C(=C\CCNC(=N)N)C(=O)O | > 40 µM |  |
| CCCC[C@@H](NC(=O)CNC(=O)[C@H](C)NC(=O)[C@@H](NC(=O)[C@@H](N)CCCCN)[C@@H](O)CN)C(=O)N1CCC[C@H]1C(=O)N[C@@H](Cc1c[nH]cn1)C(=O)N[C@@H](CCCCN)C(=O)N/C(=C\CCNC(=N)N)C(=O)O | > 40 µM |  |
| C[C@H](NC(=O)[C@@H](NC(=O)[C@@H](N)CCCCN)[C@@H](O)[C@@H](C)N)C(=O)NCC(=O)N[C@H](CCCN)C(=O)N1CCC[C@H]1C(=O)N[C@@H](Cc1c[nH]cn1)C(=O)N[C@@H](CCCCN)C(=O)N/C(=C\CCNC(=N)N)C(=O)O | 10 µM |  |
| C[C@H](NC(=O)[C@@H](NC(=O)[C@@H](N)CCCCN)[C@H](C)O)C(=O)NCC(=O)N[C@H](CCCN)C(=O)N1CCC[C@H]1C(=O)N[C@@H](Cc1c[nH]cn1)C(=O)N[C@@H](CCCCN)C(=O)N/C(=C\CCNC(=N)N)C(=O)O | > 40 µM |  |
| C[C@H](NC(=O)[C@H](CO)NC(=O)[C@@H](N)CCCCN)C(=O)NCC(=O)N[C@H](CCCN)C(=O)N1CCC[C@H]1C(=O)N[C@@H](Cc1c[nH]cn1)C(=O)N[C@@H](CCCCN)C(=O)N/C(=C\CCNC(=N)N)C(=O)O | > 40 µM |  |
| C[C@H](NC(=O)[C@H](CCN)NC(=O)[C@@H](N)CCCCN)C(=O)NCC(=O)N[C@H](CCCN)C(=O)N1CCC[C@H]1C(=O)N[C@@H](Cc1c[nH]cn1)C(=O)N[C@@H](CCCCN)C(=O)N/C(=C\CCNC(=N)N)C(=O)O | 17 µM |  |
| C[C@H](NC(=O)[C@@H](NC(=O)[C@@H](N)CCCCN)[C@@H](O)[C@H](C)N)C(=O)NCC(=O)N[C@H](CCCN)C(=O)N1CCC[C@H]1C(=O)N[C@@H](Cc1c[nH]cn1)C(=O)N[C@@H](CCCCN)C(=O)N/C(=C\CCNC(=N)N)C(=O)O | > 40 µM |  |
| C[C@H](NC(=O)[C@@H](NC(=O)[C@@H](N)CCCCN)[C@@H](O)CCN)C(=O)NCC(=O)N[C@H](CCCN)C(=O)N1CCC[C@H]1C(=O)N[C@@H](Cc1c[nH]cn1)C(=O)N[C@@H](CCCCN)C(=O)N/C(=C\CCNC(=N)N)C(=O)O | 14.4 µM |  |
| CO[C@@H](CN)[C@H](NC(=O)[C@@H](N)CCCCN)C(=O)N[C@@H](C)C(=O)NCC(=O)N[C@H](CCCN)C(=O)N1CCC[C@H]1C(=O)N[C@@H](Cc1c[nH]cn1)C(=O)N[C@@H](CCCCN)C(=O)N/C(=C\CCNC(=N)N)C(=O)O | > 40 µM |  |
| CNC[C@H](O)[C@H](NC(=O)[C@@H](N)CCCCN)C(=O)N[C@@H](C)C(=O)NCC(=O)N[C@H](CCCN)C(=O)N1CCC[C@H]1C(=O)N[C@@H](Cc1c[nH]cn1)C(=O)N[C@@H](CCCCN)C(=O)N/C(=C\CCNC(=N)N)C(=O)O | 3.2 µM | MIC [2]: 64 µg/mL (≈ 61.8 µM); MIC [3]: 64 µg/mL (≈ 61.8 µM); MIC [4]: 32 µg/mL (≈ 30.9 µM) |
| C[C@H](NC(=O)[C@@H](NC(=O)[C@@H](N)CCCCN)[C@@H](O)CN)C(=O)NCC(=O)N[C@H](CCN)C(=O)N1CCC[C@H]1C(=O)N[C@@H](Cc1c[nH]cn1)C(=O)N[C@@H](CCCCN)C(=O)N/C(=C\CCNC(=N)N)C(=O)O | 36.3 µM |  |
| C[C@H](NC(=O)[C@@H](NC(=O)[C@@H](N)CCCCN)[C@@H](C)CN)C(=O)NCC(=O)N[C@H](CCCN)C(=O)N1CCC[C@H]1C(=O)N[C@@H](Cc1c[nH]cn1)C(=O)N[C@@H](CCCCN)C(=O)N/C(=C\CCNC(=N)N)C(=O)O | 26.7 µM |  |
| C[C@H](NC(=O)[C@@H](NC(=O)[C@@H](N)CCCCN)[C@@H](O)CN)C(=O)NCC(=O)N[C@](C)(CCCN)C(=O)N1CCC[C@H]1C(=O)N[C@@H](Cc1c[nH]cn1)C(=O)N[C@@H](CCCCN)C(=O)N/C(=C\CCNC(=N)N)C(=O)O | 18.1 µM |  |
| CNCCC[C@@H](NC(=O)CNC(=O)[C@H](C)NC(=O)[C@@H](NC(=O)[C@@H](N)CCCCN)[C@@H](O)CN)C(=O)N1CCC[C@H]1C(=O)N[C@@H](Cc1c[nH]cn1)C(=O)N[C@@H](CCCCN)C(=O)N/C(=C\CCNC(=N)N)C(=O)O | > 40 µM |  |
| C[C@H](N)CC[C@@H](NC(=O)CNC(=O)[C@H](C)NC(=O)[C@@H](NC(=O)[C@@H](N)CCCCN)[C@@H](O)CN)C(=O)N1CCC[C@H]1C(=O)N[C@@H](Cc1c[nH]cn1)C(=O)N[C@@H](CCCCN)C(=O)N/C(=C\CCNC(=N)N)C(=O)O | 17.9 µM |  |
| C[C@H](NC(=O)[C@@H](NC(=O)[C@@H](N)CCCCN)[C@@H](O)CN)C(=O)NCC(=O)N[C@H](CC[C@@H](C)N)C(=O)N1CCC[C@H]1C(=O)N[C@@H](Cc1c[nH]cn1)C(=O)N[C@@H](CCCCN)C(=O)N/C(=C\CCNC(=N)N)C(=O)O | > 40 µM |  |
| C[C@H](NC(=O)[C@@H](NC(=O)[C@@H](N)CCCCN)[C@@H](O)CN)C(=O)NCC(=O)N[C@H](CCCCN)C(=O)N1CCC[C@H]1C(=O)N[C@@H](Cc1c[nH]cn1)C(=O)N[C@@H](CCCCN)C(=O)N/C(=C\CCNC(=N)N)C(=O)O | > 40 µM |  |
| CC(=O)NCCC[C@@H](NC(=O)CNC(=O)[C@H](C)NC(=O)[C@@H](NC(=O)[C@@H](N)CCCCN)[C@@H](O)CN)C(=O)N1CCC[C@H]1C(=O)N[C@@H](Cc1c[nH]cn1)C(=O)N[C@@H](CCCCN)C(=O)N/C(=C\CCNC(=N)N)C(=O)O | > 40 µM |  |
| C[C@H](NC(=O)[C@@H](NC(=O)[C@@H](N)CCCCN)[C@@H](O)CN)C(=O)NCC(=O)N[C@H](CCCO)C(=O)N1CCC[C@H]1C(=O)N[C@@H](Cc1c[nH]cn1)C(=O)N[C@@H](CCCCN)C(=O)N/C(=C\CCNC(=N)N)C(=O)O (H-K[Dab(3S-OH)]AG[X1]PHK[ΔZArg]-OH) | 1.3 µM | MIC [2]: > 64 µg/mL; MIC [3]: > 64 µg/mL; MIC [4]: > 64 µg/mL |

— ChEMBL document CHEMBL4725223, “Structure-activity relationship studies on the inhibition of the bacterial translation of novel Odilorhabdins analogues” (Bioorg Med Chem, 2020)
